species on record: Bos taurus; experiment: Thermal denaturation (deltaTm) of compound against calf thymus DNA was measured; assay type: ADME; settings: cattle, in vitro
Method in brief: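 Calf thymus DNA (MW 100 000–500 000) in 0.01 M phosphate, 5 × 10^-3 M EDTA, pH 7.0; drug 7 × 10^-4 M, DNA nucleotide 7 × 10^-3 M; 259 nm absorbance read at 0.25–1.0 °C steps; Tm taken at 50% hyperchromicity; ΔTm = complex Tm minus DNA Tm.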

| SMILES | Delta Tm |
| --- | --- |
| Cc1c2oc3c(C)c(OCc4ccc([N+](=O)[O-])cc4)cc(C(=O)N[C@@H]4C(=O)N[C@H](C(C)C)C(=O)N5CCC[C@H]5C(=O)N(C)CC(=O)N(C)[C@@H](C(C)C)C(=O)O[C@@H]4C)c3nc-2c(C(=O)N[C@@H]2C(=O)N[C@H](C(C)C)C(=O)N3CCC[C@H]3C(=O)N(C)CC(=O)N(C)[C@@H](C(C)C)C(=O)O[C@@H]2C)c(N)c1=O | 0 |
| CCCCCCCCCCCNc1c(C(=O)N[C@@H]2C(=O)N[C@H](C(C)C)C(=O)N3CCC[C@H]3C(=O)N(C)CC(=O)N(C)[C@@H](C(C)C)C(=O)O[C@@H]2C)c2nc3c(C(=O)N[C@@H]4C(=O)N[C@H](C(C)C)C(=O)N5CCC[C@H]5C(=O)N(C)CC(=O)N(C)[C@@H](C(C)C)C(=O)O[C@@H]4C)ccc(C)c3oc-2c(C)c1=O | 0 |
| CCCNc1c(C(=O)N[C@@H]2C(=O)N[C@H](C(C)C)C(=O)N3CCC[C@H]3C(=O)N(C)CC(=O)N(C)[C@@H](C(C)C)C(=O)O[C@@H]2C)c2nc3c(C(=O)N[C@@H]4C(=O)N[C@H](C(C)C)C(=O)N5CCC[C@H]5C(=O)N(C)CC(=O)N(C)[C@@H](C(C)C)C(=O)O[C@@H]4C)ccc(C)c3oc-2c(C)c1=O | 1.5 |
| Cc1c2oc3c(C)ccc(C(=O)N[C@@H]4C(=O)N[C@H](C(C)C)C(=O)N5CCC[C@H]5C(=O)N(C)CC(=O)N(C)[C@@H](C(C)C)C(=O)O[C@@H]4C)c3nc-2c(C(=O)N[C@@H]2C(=O)N[C@H](C(C)C)C(=O)N3CCC[C@H]3C(=O)N(C)CC(=O)N(C)[C@@H](C(C)C)C(=O)O[C@@H]2C)c(NCCCCCN)c1=O | 1.1 |
| Cc1c2oc3c(C)ccc(C(=O)N[C@@H]4C(=O)N[C@H](C(C)C)C(=O)N5CCC[C@H]5C(=O)N(C)CC(=O)N(C)[C@@H](C(C)C)C(=O)O[C@@H]4C)c3nc-2c(C(=O)N[C@@H]2C(=O)N[C@H](C(C)C)C(=O)N3CCC[C@H]3C(=O)N(C)CC(=O)N(C)[C@@H](C(C)C)C(=O)O[C@@H]2C)c(NCCCN)c1=O | 6.2 |
| Cc1c2oc3c(C)ccc(C(=O)N[C@@H]4C(=O)N[C@H](C(C)C)C(=O)N5CCC[C@H]5C(=O)N(C)CC(=O)N(C)[C@@H](C(C)C)C(=O)O[C@@H]4C)c3nc-2c(C(=O)N[C@@H]2C(=O)N[C@H](C(C)C)C(=O)N3CCC[C@H]3C(=O)N(C)CC(=O)N(C)[C@@H](C(C)C)C(=O)O[C@@H]2C)c(NCCCCCCCCCCN)c1=O | 6.6 |
| Cc1c2oc3c(C)c(O)c(N)c(C(=O)N[C@@H]4C(=O)N[C@H](C(C)C)C(=O)N5CCC[C@H]5C(=O)N(C)CC(=O)N(C)[C@@H](C(C)C)C(=O)O[C@@H]4C)c3nc-2c(C(=O)N[C@@H]2C(=O)N[C@H](C(C)C)C(=O)N3CCC[C@H]3C(=O)N(C)CC(=O)N(C)[C@@H](C(C)C)C(=O)O[C@@H]2C)cc1=N | 8.2 |
| CCCCCCNc1c(C(=O)N[C@@H]2C(=O)N[C@H](C(C)C)C(=O)N3CCC[C@H]3C(=O)N(C)CC(=O)N(C)[C@@H](C(C)C)C(=O)O[C@@H]2C)c2nc3c(C(=O)N[C@@H]4C(=O)N[C@H](C(C)C)C(=O)N5CCC[C@H]5C(=O)N(C)CC(=O)N(C)[C@@H](C(C)C)C(=O)O[C@@H]4C)ccc(C)c3oc-2c(C)c1=O | 0 |
| Cc1c2oc3c(C)ccc(C(=O)N[C@@H]4C(=O)N[C@H](C(C)C)C(=O)N5CCC[C@H]5C(=O)N(C)CC(=O)N(C)[C@@H](C(C)C)C(=O)O[C@@H]4C)c3nc-2c(C(=O)N[C@@H]2C(=O)N[C@H](C(C)C)C(=O)N3CCC[C@H]3C(=O)N(C)CC(=O)N(C)[C@@H](C(C)C)C(=O)O[C@@H]2C)c(NCCCCCCCCN)c1=O | 0.3 |
| CCCCNc1c(C(=O)N[C@@H]2C(=O)N[C@H](C(C)C)C(=O)N3CCC[C@H]3C(=O)N(C)CC(=O)N(C)[C@@H](C(C)C)C(=O)O[C@@H]2C)c2nc3c(C(=O)N[C@@H]4C(=O)N[C@H](C(C)C)C(=O)N5CCC[C@H]5C(=O)N(C)CC(=O)N(C)[C@@H](C(C)C)C(=O)O[C@@H]4C)ccc(C)c3oc-2c(C)c1=O | 0.2 |
| CCCCCNc1c(C(=O)N[C@@H]2C(=O)N[C@H](C(C)C)C(=O)N3CCC[C@H]3C(=O)N(C)CC(=O)N(C)[C@@H](C(C)C)C(=O)O[C@@H]2C)c2nc3c(C(=O)N[C@@H]4C(=O)N[C@H](C(C)C)C(=O)N5CCC[C@H]5C(=O)N(C)CC(=O)N(C)[C@@H](C(C)C)C(=O)O[C@@H]4C)ccc(C)c3oc-2c(C)c1=O | 0 |
| CCCCCCCCC/N=c1/cc(C(=O)N[C@@H]2C(=O)N[C@H](C(C)C)C(=O)N3CCC[C@H]3C(=O)N(C)CC(=O)N(C)[C@@H](C(C)C)C(=O)O[C@@H]2C)c2nc3c(C(=O)N[C@@H]4C(=O)N[C@H](C(C)C)C(=O)N5CCC[C@H]5C(=O)N(C)CC(=O)N(C)[C@@H](C(C)C)C(=O)O[C@@H]4C)c(N)c(O)c(C)c3oc-2c1C | 1.1 |
| CCCCCCCCCNc1c(C(=O)N[C@@H]2C(=O)N[C@H](C(C)C)C(=O)N3CCC[C@H]3C(=O)N(C)CC(=O)N(C)[C@@H](C(C)C)C(=O)O[C@@H]2C)c2nc3c(C(=O)N[C@@H]4C(=O)N[C@H](C(C)C)C(=O)N5CCC[C@H]5C(=O)N(C)CC(=O)N(C)[C@@H](C(C)C)C(=O)O[C@@H]4C)ccc(C)c3oc-2c(C)c1=O | 0 |
| Cc1c2oc3c(C)c(O)c(N)c(C(=O)N[C@@H]4C(=O)N[C@H](C(C)C)C(=O)N5CCC[C@H]5C(=O)N(C)CC(=O)N(C)[C@@H](C(C)C)C(=O)O[C@@H]4C)c3nc-2c(C(=O)N[C@@H]2C(=O)N[C@H](C(C)C)C(=O)N3CCC[C@H]3C(=O)N(C)CC(=O)N(C)[C@@H](C(C)C)C(=O)O[C@@H]2C)c/c1=N/Cc1cccc(Oc2ccccc2)c1 | 5.3 |
| Cc1c2oc3c(C)c(O)c(N)c(C(=O)N[C@@H]4C(=O)N[C@H](C(C)C)C(=O)N5CCC[C@H]5C(=O)N(C)CC(=O)N(C)[C@@H](C(C)C)C(=O)O[C@@H]4C)c3nc-2c(C(=O)N[C@@H]2C(=O)N[C@H](C(C)C)C(=O)N3CCC[C@H]3C(=O)N(C)CC(=O)N(C)[C@@H](C(C)C)C(=O)O[C@@H]2C)c/c1=N/Cc1ccccc1 | 6.6 |
| COc1cc(C(=O)N[C@@H]2C(=O)N[C@H](C(C)C)C(=O)N3CCC[C@H]3C(=O)N(C)CC(=O)N(C)[C@@H](C(C)C)C(=O)O[C@@H]2C)c2nc3c(C(=O)N[C@@H]4C(=O)N[C@H](C(C)C)C(=O)N5CCC[C@H]5C(=O)N(C)CC(=O)N(C)[C@@H](C(C)C)C(=O)O[C@@H]4C)c(N)c(=O)c(C)c-3oc2c1C | 5.5 |
| CCCCCCCOc1cc(C(=O)N[C@@H]2C(=O)N[C@H](C(C)C)C(=O)N3CCC[C@H]3C(=O)N(C)CC(=O)N(C)[C@@H](C(C)C)C(=O)O[C@@H]2C)c2nc3c(C(=O)N[C@@H]4C(=O)N[C@H](C(C)C)C(=O)N5CCC[C@H]5C(=O)N(C)CC(=O)N(C)[C@@H](C(C)C)C(=O)O[C@@H]4C)c(N)c(=O)c(C)c-3oc2c1C | 0 |
| Cc1c2oc3c(C)c(OCc4ccc(Cl)cc4)cc(C(=O)N[C@@H]4C(=O)N[C@H](C(C)C)C(=O)N5CCC[C@H]5C(=O)N(C)CC(=O)N(C)[C@@H](C(C)C)C(=O)O[C@@H]4C)c3nc-2c(C(=O)N[C@@H]2C(=O)N[C@H](C(C)C)C(=O)N3CCC[C@H]3C(=O)N(C)CC(=O)N(C)[C@@H](C(C)C)C(=O)O[C@@H]2C)c(N)c1=O | 0 |
| CCOc1cc(C(=O)N[C@@H]2C(=O)N[C@H](C(C)C)C(=O)N3CCC[C@H]3C(=O)N(C)CC(=O)N(C)[C@@H](C(C)C)C(=O)O[C@@H]2C)c2nc3c(C(=O)N[C@@H]4C(=O)N[C@H](C(C)C)C(=O)N5CCC[C@H]5C(=O)N(C)CC(=O)N(C)[C@@H](C(C)C)C(=O)O[C@@H]4C)c(N)c(=O)c(C)c-3oc2c1C | 5.9 |
| Cc1c2oc3c(C)c(O)c(N)c(C(=O)N[C@@H]4C(=O)N[C@H](C(C)C)C(=O)N5CCC[C@H]5C(=O)N(C)CC(=O)N(C)[C@@H](C(C)C)C(=O)O[C@@H]4C)c3nc-2c(C(=O)N[C@@H]2C(=O)N[C@H](C(C)C)C(=O)N3CCC[C@H]3C(=O)N(C)CC(=O)N(C)[C@@H](C(C)C)C(=O)O[C@@H]2C)c/c1=N/Cc1ccc[nH]1 | 15.8 |
| Cc1c2oc3c(C)c(O)c(N)c(C(=O)N[C@@H]4C(=O)N[C@H](C(C)C)C(=O)N5CCC[C@H]5C(=O)N(C)CC(=O)N(C)[C@@H](C(C)C)C(=O)O[C@@H]4C)c3nc-2c(C(=O)N[C@@H]2C(=O)N[C@H](C(C)C)C(=O)N3CCC[C@H]3C(=O)N(C)CC(=O)N(C)[C@@H](C(C)C)C(=O)O[C@@H]2C)c/c1=N/Cc1ccco1 | 5.8 |
| Cc1c2oc3c(C)ccc(C(=O)N[C@@H]4C(=O)N[C@H](C(C)C)C(=O)N5CCC[C@H]5C(=O)N(C)CC(=O)N(C)[C@@H](C(C)C)C(=O)O[C@@H]4C)c3nc-2c(C(=O)N[C@@H]2C(=O)N[C@H](C(C)C)C(=O)N3CCC[C@H]3C(=O)N(C)CC(=O)N(C)[C@@H](C(C)C)C(=O)O[C@@H]2C)c(NCCCCN)c1=O | 1.8 |
| Cc1c2oc3c(C)c(OCc4ccc(Cl)c(Cl)c4)cc(C(=O)N[C@@H]4C(=O)N[C@H](C(C)C)C(=O)N5CCC[C@H]5C(=O)N(C)CC(=O)N(C)[C@@H](C(C)C)C(=O)O[C@@H]4C)c3nc-2c(C(=O)N[C@@H]2C(=O)N[C@H](C(C)C)C(=O)N3CCC[C@H]3C(=O)N(C)CC(=O)N(C)[C@@H](C(C)C)C(=O)O[C@@H]2C)c(N)c1=O | 0 |
| CCCOc1cc(C(=O)N[C@@H]2C(=O)N[C@H](C(C)C)C(=O)N3CCC[C@H]3C(=O)N(C)CC(=O)N(C)[C@@H](C(C)C)C(=O)O[C@@H]2C)c2nc3c(C(=O)N[C@@H]4C(=O)N[C@H](C(C)C)C(=O)N5CCC[C@H]5C(=O)N(C)CC(=O)N(C)[C@@H](C(C)C)C(=O)O[C@@H]4C)c(N)c(=O)c(C)c-3oc2c1C | 3.5 |
| Cc1c2oc3c(C)c(O)c(N)c(C(=O)N[C@@H]4C(=O)N[C@H](C(C)C)C(=O)N5CCC[C@H]5C(=O)N(C)CC(=O)N(C)[C@@H](C(C)C)C(=O)O[C@@H]4C)c3nc-2c(C(=O)N[C@@H]2C(=O)N[C@H](C(C)C)C(=O)N3CCC[C@H]3C(=O)N(C)CC(=O)N(C)[C@@H](C(C)C)C(=O)O[C@@H]2C)c/c1=N/Cc1ccc(Cl)c(Cl)c1 | 7 |
| Cc1c2oc3c(C)c(O)c(N)c(C(=O)N[C@@H]4C(=O)N[C@H](C(C)C)C(=O)N5CCC[C@H]5C(=O)N(C)CC(=O)N(C)[C@@H](C(C)C)C(=O)O[C@@H]4C)c3nc-2c(C(=O)N[C@@H]2C(=O)N[C@H](C(C)C)C(=O)N3CCC[C@H]3C(=O)N(C)CC(=O)N(C)[C@@H](C(C)C)C(=O)O[C@@H]2C)cc1=O | 6.7 |
